According to paper PMC3206604 (Journal of natural products, 2011):

Legend:
human 20S proteasome [1] = biological target: human 20S proteasome (Homo sapiens, UniProt P28074); experiment: Proteasome inhibition assay; assay type: biochemical; settings: for proteasome ED50 / IC50: Table 3, results expressed as ED50; for IC50: read-out: proteasome ED50
[2] = system: HT-29 human colon cancer cells; experiment: Mitochondrial transmembrane potential; assay type: cell-based; settings: HT-29 cells; for MTP ED50: reduction of mitochondrial transmembrane potential (ΔΨm)
Outline: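 ΔΨm detected with a JC-1 mitochondrial membrane potential kit, following a previously established protocol. A positive control was run alongside the test compounds. Values were reported as ED50.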

[3] = system: human colon cancer cells (HT-29); experiment: Cytotoxicity assay; assay type: cell-based; settings: HT-29 cells, standard protocol
human 20S proteasome [4] = experiment: Proteasome inhibition assay; assay type: biochemical; settings: Table 3, results expressed as ED50

## 5,7-dihydroxy-6-(2‴-hydroxy-5‴-(2′‴-hydroxy-5′‴-(2″‴-hydroxy-5″‴-(2‴‴-hydroxybenzyl)benzyl)benzyl) benzyl)-8-(2″-hydroxybenzyl)-flavanone [compound 3]
Human 20S proteasome [1]
  proteasome ED50: >20 µM
[2]
  MTP ED50: 2.5 µM

## 5″-(2′‴-hydroxybenzyl)uvarinol [compound 9]
Human 20S proteasome [1]
  proteasome ED50: >20 µM
[2]
  MTP ED50: 2.3 µM

## 7-methoxychamanetin [compound 6]
Human 20S proteasome [1]
  proteasome ED50: >20 µM
[2]
  MTP ED50: 13.6 µM

## 7-methoxydichamanetin [compound 8]
Human 20S proteasome [1]
  proteasome ED50: 3.45 ± 0.18 µM
[2]
  MTP ED50: 1.6 µM

## CC(=O)O[C@H]1C(=O)[C@@]2(C)[C@H]([C@H](OC(=O)c3ccccc3)[C@]3(O)C[C@H](OC(=O)[C@H](O)[C@@H](NC(=O)c4ccccc4)c4ccccc4)C(C)=C1C3(C)C)[C@]1(OC(C)=O)CO[C@@H]1C[C@@H]2O [Paclitaxel]
[3]
  cytotoxicity ED50: 0.006 µM

## O=C1C[C@@H](c2ccccc2)Oc2c(Cc3cc(Cc4cc(Cc5ccccc5O)ccc4O)ccc3O)c(O)c(Cc3ccccc3O)c(O)c21 [compound 1, (2S)-5,7-dihydroxy-8-(2″-hydroxy-5″-(2′‴-hydroxy-5′‴-(2″‴-hydroxybenzyl)benzyl)benzyl)-6-(2‴-hydroxybenzyl)-flavanone]
Human 20S proteasome [1]
  proteasome ED50: >20 µM
[2]
  MTP ED50: 3.7 µM

## O=C1C[C@@H](c2ccccc2)Oc2c(Cc3ccccc3O)c(O)c(Cc3cc(Cc4cc(Cc5ccccc5O)ccc4O)ccc3O)c(O)c21 [compound 2, (2S)-5,7-dihydroxy-6-(2‴-hydroxy-5‴-(2′‴-hydroxy-5′‴-(2″‴-hydroxybenzyl)benzyl)benzyl)-8-(2″-hydroxybenzyl)-flavanone]
Human 20S proteasome [1]
  proteasome ED50: >20 µM
[2]
  MTP ED50: 6.8 µM

## O=C1C[C@@H](c2ccccc2)Oc2c(Cc3cc(Cc4ccccc4O)ccc3O)c(O)c(Cc3cc(Cc4cc(Cc5ccccc5O)ccc4O)ccc3O)c(O)c21 [compound 4, (2S)-5,7-dihydroxy-6-(2‴-hydroxy-5‴-(2″‴-hydroxy-5″‴-(2‴‴-hydroxybenzyl)benzyl)benzyl)-8-(2″-hydroxy-5′‴-(2′‴-hydroxybenzyl)benzyl)-flavanone]
Human 20S proteasome [1]
  proteasome ED50: >20 µM
[2]
  MTP ED50: 3.9 µM

## O=C1C[C@@H](c2ccccc2)Oc2cc(O)c(Cc3ccccc3O)c(O)c21 [compound 5, isochamanetin]
Human 20S proteasome [1]
  IC50: > 20 µM
[2]
  MTP ED50: 7.7 µM

## O=C1C[C@@H](c2ccccc2)Oc2c(Cc3ccccc3O)c(O)c(Cc3ccccc3O)c(O)c21 [compound 7, dichamanetin]
Human 20S proteasome [1]; human 20S proteasome bioassay
  inhibitory effect in proteasome assay: did not show any inhibitory effect
Human 20S proteasome [4]
  proteasome ED50: >20 µM
[2]
  MTP ED50: 3.6 µM

## O=C1C[C@@H](c2ccccc2)Oc2cc(O)cc(O)c21 [compound 10, pinocembrin]
Human 20S proteasome [1]
  IC50: 2.87 ± 0.26 µM
[2]; called inactive
  MTP ED50 (text, printed in μg/mL): > 20 µg/mL
[2]
  MTP ED50: >20 µM

## pipercallosine [compound 11]
Human 20S proteasome [1]
  proteasome ED50: >20 µM
[2]
  MTP ED50: 4.6 µM
